Holding throughout (assay type): functional
What all share (set-up): scale not given: the % may be the effect or the level left

Assay [1] deals with Rattus norvegicus. Kind of assay: Hypolipidemic activity in COBBS-CD rat assessed as reduction in serum sterol level at 0.1% administered with chow diet after 5 days relative to control. Put shortly: (§1)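 Male COBBS-CD rats, four per treated group and eight per control group. The compound was mixed into ground rat chow at 0.1, 0.03 or 0.01% w/w (about 100, 30 and 10 mg/kg). Control chow received only the mixing solvent (methanol-chloroform 1:3 v/v). Food and water were ad libitum for 5 days, then rats were decapitated and blood collected. Serum sterols were measured by an automated method and expressed relative to controls; ± values are SD.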

Assay [2] relates to Rattus norvegicus. Kind of assay: Hypolipidemic activity in COBBS-CD rat assessed as reduction in serum triglyceride level at 0.1% administered with chow diet after 5 days relative to control. Put shortly: (§2)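 The compound was given in ground chow at 0.1, 0.03 or 0.01% w/w (about 100, 30 and 10 mg/kg) to male COBBS-CD rats (n=4; solvent-chow controls n=8) for 5 days ad libitum. Rats were killed by decapitation and blood collected. Serum triglycerides were assayed by an automated method and compared with controls; ± values are SD.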

For assay [3], the system named is Rattus norvegicus. Briefly: Hypolipidemic activity in COBBS-CD rat assessed as reduction in serum triglyceride level at 0.03% administered with chow diet after 5 days relative to control. Put shortly:
as §2

The test system of assay [4] is Rattus norvegicus. Kind of assay: Hypolipidemic activity in COBBS-CD rat assessed as reduction in serum sterol level at 0.03% administered with chow diet after 5 days relative to control. Put shortly:
as §1

In assay [5] the test system is Rattus norvegicus. Kind of assay: Hypolipidemic activity in COBBS-CD rat assessed as reduction in serum triglyceride level at 0.01% administered with chow diet after 5 days relative to control. Put shortly:
as §2

In assay [6] the test system is Rattus norvegicus. Kind of assay: Hypolipidemic activity in COBBS-CD rat assessed as reduction in serum sterol level at 0.01% administered with chow diet after 5 days relative to control. Put shortly: as §1

For `COC(=O)C(Oc1cccc(-c2ccccc2)c1)c1ccc(Oc2ccc(Cl)cc2)cc1` (configuration not stated), the Activity was determined as 28% with Rattus norvegicus [1]; 66% in the assay on Rattus norvegicus [2]; 45% in the assay with Rattus norvegicus [3]; 21% with Rattus norvegicus [4]; 38% with Rattus norvegicus [5]; 8% in the assay on Rattus norvegicus [6].

For `COC(=O)C(Oc1ccc(C2CCCCC2)cc1)c1ccc(Oc2ccc(Cl)cc2)cc1` (configuration not stated), the Activity in the assay on Rattus norvegicus [1] turned out to be 51%; in the assay with Rattus norvegicus [2], 66%; in the assay on Rattus norvegicus [3], 47%; in the assay with Rattus norvegicus [4], 21%; in the assay with Rattus norvegicus [5] it was 37%; with Rattus norvegicus [6], 20%.

`COC(=O)C(Oc1cccc(Cl)c1)c1ccc(Oc2ccc(Cl)cc2)cc1` (configuration not stated): the Activity in the assay with Rattus norvegicus [1] is 19%; in the assay with Rattus norvegicus [2], 50%; in the assay with Rattus norvegicus [3], 22%; in the assay with Rattus norvegicus [4], 11%; in the assay on Rattus norvegicus [5] it was 13%; in the assay with Rattus norvegicus [6], -3%.

For the compound `COC(=O)C(Oc1ccc(Cl)c(Cl)c1)c1ccc(Oc2ccc(Cl)cc2)cc1` (configuration not stated), the Activity came out at 24% with Rattus norvegicus [1]; 67% with Rattus norvegicus [2]; 60% in the assay with Rattus norvegicus [3]; 26% in the assay on Rattus norvegicus [4]; 14% with Rattus norvegicus [5]; 5% with Rattus norvegicus [6].

Regarding `COC(=O)C(Oc1cc(Cl)cc(Cl)c1)c1ccc(Oc2ccc(Cl)cc2)cc1` (configuration not stated), the Activity is 26% in the assay on Rattus norvegicus [1]; 47% in the assay on Rattus norvegicus [2]; 6% in the assay on Rattus norvegicus [3]; 10% in the assay with Rattus norvegicus [4]; -44% with Rattus norvegicus [5]; -11% in the assay with Rattus norvegicus [6].

For `COC(=O)C(Oc1cccc2c1CCC2)c1ccc(Oc2ccc(Cl)cc2)cc1` (configuration not stated), the Activity is 19% in the assay with Rattus norvegicus [1]; 17% in the assay on Rattus norvegicus [2]; -8% with Rattus norvegicus [3]; 10% in the assay with Rattus norvegicus [4]; -39% with Rattus norvegicus [5]; 7% in the assay on Rattus norvegicus [6].

As to `COC(=O)C(Oc1ccc(Cl)c(C)c1)c1ccc(Oc2ccc(Cl)cc2)cc1` (configuration not stated), the Activity in the assay on Rattus norvegicus [1] came to 39%; in the assay with Rattus norvegicus [2], 54%; with Rattus norvegicus [3], 39%; in the assay on Rattus norvegicus [4], 34%; in the assay with Rattus norvegicus [5], 28%; with Rattus norvegicus [6], 34%.

Turning to `COC(=O)C(Oc1ccc(NC(C)=O)cc1)c1ccc(Oc2ccc(Cl)cc2)cc1` (configuration not stated), the Activity in the assay on Rattus norvegicus [1] was -3%; with Rattus norvegicus [2], 13%; in the assay on Rattus norvegicus [3] it was -20%; in the assay on Rattus norvegicus [4] it was -11%; with Rattus norvegicus [5], -9%; in the assay with Rattus norvegicus [6], -4%.

Turning to `COC(=O)C(Oc1ccc(Cl)cc1)c1ccc(Oc2ccc(C#N)cc2)cc1` (configuration not stated), the Activity in the assay on Rattus norvegicus [1] was found to be 16%; in the assay with Rattus norvegicus [2], 71%; in the assay with Rattus norvegicus [3], 60%; with Rattus norvegicus [4], 19%; in the assay on Rattus norvegicus [5], 50%; in the assay on Rattus norvegicus [6] it was 20%.

Turning to `COC(=O)C(Oc1cccc(C(F)(F)F)c1)c1ccc(Oc2ccc(C#N)cc2)cc1` (configuration not stated), the Activity is recorded as 32% in the assay with Rattus norvegicus [1]; 50% in the assay with Rattus norvegicus [2]; 34% in the assay with Rattus norvegicus [3]; 24% in the assay with Rattus norvegicus [4]; -37% with Rattus norvegicus [5]; 12% with Rattus norvegicus [6].

As to `COC(=O)C(Oc1ccc(C(C)(C)C)cc1)c1ccc(Oc2ccc(C#N)cc2)cc1` (configuration not stated), the Activity in the assay on Rattus norvegicus [1] came out at 13%; in the assay on Rattus norvegicus [2], 59%; in the assay on Rattus norvegicus [3] it was 63%; with Rattus norvegicus [4], 13%; with Rattus norvegicus [5] it was 69%; in the assay with Rattus norvegicus [6], 16%.

Turning to `COC(=O)C(Oc1ccc(Cl)cc1)c1ccc(Oc2ccc(S(C)(=O)=O)cc2)cc1` (configuration not stated), the Activity is listed as 15% in the assay with Rattus norvegicus [1]; 22% in the assay on Rattus norvegicus [2]; -11% in the assay on Rattus norvegicus [3]; -1% in the assay on Rattus norvegicus [4]; 11% in the assay with Rattus norvegicus [5]; 8% in the assay on Rattus norvegicus [6].

As for `COC(=O)C(Oc1ccc(F)cc1)c1ccc(Oc2ccc(S(C)(=O)=O)cc2)cc1` (configuration not stated), the Activity is recorded as 10% in the assay with Rattus norvegicus [1]; 3% in the assay on Rattus norvegicus [2]; -8% with Rattus norvegicus [3]; -1% in the assay on Rattus norvegicus [4]; 16% in the assay with Rattus norvegicus [5]; -3% in the assay with Rattus norvegicus [6].

As to `COC(=O)C(Oc1ccc(C(C)(C)C)cc1)c1ccc(Oc2ccc([N+](=O)[O-])cc2)cc1` (configuration not stated), the Activity is listed as 10% with Rattus norvegicus [1]; 51% in the assay on Rattus norvegicus [2]; 40% in the assay on Rattus norvegicus [3]; -4% with Rattus norvegicus [4]; 34% in the assay on Rattus norvegicus [5]; -3% in the assay on Rattus norvegicus [6].

With `COC(=O)C(Oc1ccc(Cl)cc1)c1ccc(Oc2ccccc2)cc1` (configuration not stated), the Activity in the assay on Rattus norvegicus [1] is given as 13%; in the assay on Rattus norvegicus [2], 58%; in the assay with Rattus norvegicus [3], 56%; in the assay on Rattus norvegicus [4], 3%; with Rattus norvegicus [5] it was 62%; in the assay on Rattus norvegicus [6], 19%.

On to `COC(=O)C(Oc1ccccc1)c1ccc(Oc2ccccc2)cc1` (configuration not stated), for which the Activity worked out at 21% in the assay with Rattus norvegicus [1]; 58% with Rattus norvegicus [2]; 49% in the assay with Rattus norvegicus [3]; 19% in the assay with Rattus norvegicus [4]; 46% in the assay with Rattus norvegicus [5]; 10% with Rattus norvegicus [6].

Take `COC(=O)C(Oc1ccc(Cl)cc1)c1ccc(Oc2cccc(C(F)(F)F)c2)cc1` (configuration not stated): the Activity was determined as 32% with Rattus norvegicus [1]; 50% with Rattus norvegicus [2]; 47% in the assay with Rattus norvegicus [3]; 31% with Rattus norvegicus [4]; 35% in the assay with Rattus norvegicus [5]; 8% with Rattus norvegicus [6].

Consider `COC(=O)C(Oc1ccc(C2CCCCC2)cc1)c1ccc(Oc2cccc(C(F)(F)F)c2)cc1` (configuration not stated), for which the Activity in the assay on Rattus norvegicus [1] came to 20%; with Rattus norvegicus [2], 59%; in the assay with Rattus norvegicus [3] it was 34%; in the assay on Rattus norvegicus [4], 18%; in the assay with Rattus norvegicus [5], 40%; in the assay with Rattus norvegicus [6], 8%.

Consider `COC(=O)C(Oc1ccc(Cl)cc1)c1ccc(Oc2ccc(C(C)(C)C)cc2)cc1` (configuration not stated), for which the Activity was determined as 7% in the assay with Rattus norvegicus [1]; 46% in the assay on Rattus norvegicus [2]; 30% with Rattus norvegicus [3]; 11% with Rattus norvegicus [4]; 25% with Rattus norvegicus [5]; 17% in the assay on Rattus norvegicus [6].

For `COC(=O)C(Oc1cccc(C(C)(C)C)c1)c1ccc(Oc2ccc(C(C)(C)C)cc2)cc1` (configuration not stated), the Activity with Rattus norvegicus [1] was 4%; with Rattus norvegicus [2], 33%; in the assay on Rattus norvegicus [3], 13%; in the assay with Rattus norvegicus [4] it was 6%; in the assay on Rattus norvegicus [5], 21%; in the assay with Rattus norvegicus [6], -5%.

With `COC(=O)C(Oc1ccc(C2CCCCC2)cc1)c1ccc(Sc2ccc(Cl)cc2)cc1` (configuration not stated), the Activity with Rattus norvegicus [1] is 19%; with Rattus norvegicus [2], 45%; in the assay on Rattus norvegicus [3] it was 44%; with Rattus norvegicus [4], 15%; in the assay with Rattus norvegicus [5], 33%; in the assay on Rattus norvegicus [6] it was 14%.

As for `O=C(OCC(O)CO)C(Oc1ccc(Cl)cc1)c1ccc(Oc2ccc(Cl)cc2)cc1` (configuration not stated), the Activity is reported as 39% with Rattus norvegicus [1]; 63% in the assay with Rattus norvegicus [2]; 53% with Rattus norvegicus [3]; 27% in the assay with Rattus norvegicus [4]; 24% in the assay with Rattus norvegicus [5]; 13% with Rattus norvegicus [6].

(Values after ChEMBL document CHEMBL3244011, “(Aryloxy)[p-(aryloxy)phenyl]- and (aryloxy)[p-(arylthio)phenyl]acetic acids and esters as hypolipidemic agents” (1979).)
